Values joined by “and” are separate entries in the source; they are usually repeats but may differ in a detail not shown here. Identical values can stand only once.
How the values were obtained:
[1] = target: T1, Steroid 17-alpha-hydroxylase/17,20 lyase (Rattus norvegicus, UniProt P11715); assay: Evaluated for the inhibitory activity towards Cytochrome P450 17 rat enzyme using testicular microsome at 25 uM of substrate (progesterone); set-up: species or system Testis
T1 sequence (P11715 whole entry): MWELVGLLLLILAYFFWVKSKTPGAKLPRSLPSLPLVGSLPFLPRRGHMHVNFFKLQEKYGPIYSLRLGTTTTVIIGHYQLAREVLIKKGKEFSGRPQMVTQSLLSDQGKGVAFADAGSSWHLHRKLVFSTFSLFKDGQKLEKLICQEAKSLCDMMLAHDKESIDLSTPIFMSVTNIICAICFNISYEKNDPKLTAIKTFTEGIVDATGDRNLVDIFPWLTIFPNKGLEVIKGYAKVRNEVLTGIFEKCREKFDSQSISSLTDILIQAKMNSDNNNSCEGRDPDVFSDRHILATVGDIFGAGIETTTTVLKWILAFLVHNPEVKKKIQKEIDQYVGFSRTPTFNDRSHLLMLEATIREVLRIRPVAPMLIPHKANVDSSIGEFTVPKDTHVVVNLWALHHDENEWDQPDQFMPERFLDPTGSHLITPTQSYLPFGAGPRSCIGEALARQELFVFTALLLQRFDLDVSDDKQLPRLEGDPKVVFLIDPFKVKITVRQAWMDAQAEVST
Summary of the method: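 Testicular microsomes (human for human enzyme, rat for rat enzyme) incubated with progesterone substrate at 25 µM; product measured by RP-HPLC with UV detection. IC50 = concentration giving 50% inhibition, mean of at least two experiments.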

[2] = target: T2, Steroid 17-alpha-hydroxylase/17,20 lyase (Homo sapiens, UniProt P05093); assay: Evaluated for the inhibitory activity towards Cytochrome P450 17 human enzyme using testicular microsome at 25 uM of substrate (progesterone); set-up: species or system Testis
T2 sequence (P05093 whole entry): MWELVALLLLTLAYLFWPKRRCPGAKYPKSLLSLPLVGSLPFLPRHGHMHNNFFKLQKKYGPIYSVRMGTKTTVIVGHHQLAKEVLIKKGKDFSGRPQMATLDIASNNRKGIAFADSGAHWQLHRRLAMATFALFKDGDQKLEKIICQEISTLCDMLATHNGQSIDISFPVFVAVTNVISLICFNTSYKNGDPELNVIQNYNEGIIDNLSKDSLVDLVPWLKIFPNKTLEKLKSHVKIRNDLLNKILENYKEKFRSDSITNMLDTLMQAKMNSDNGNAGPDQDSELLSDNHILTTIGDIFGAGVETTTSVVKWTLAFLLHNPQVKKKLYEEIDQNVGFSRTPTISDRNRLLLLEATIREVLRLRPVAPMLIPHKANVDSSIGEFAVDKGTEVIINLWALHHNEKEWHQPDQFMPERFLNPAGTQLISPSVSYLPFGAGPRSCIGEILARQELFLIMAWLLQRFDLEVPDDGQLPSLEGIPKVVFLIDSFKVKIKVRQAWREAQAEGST

[3] = target: T2, Steroid 17-alpha-hydroxylase/17,20 lyase; assay: Inhibition of human Cytochrome P450 17
Summary of the method: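 Human testicular microsomes with 25 µM progesterone as substrate. Product quantified by RP-HPLC with UV detection. IC50 is the mean of at least two experiments.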

[4] = target: T1, Steroid 17-alpha-hydroxylase/17,20 lyase; assay: Inhibition of rat Cytochrome P450 17
Summary of the method: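 Microsomes from rat testes with 25 µM progesterone as substrate. Product measured by RP-HPLC with UV detection. IC50 is the mean of at least two experiments.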

[5] = target: T2, Steroid 17-alpha-hydroxylase/17,20 lyase; assay: Inhibition of Human P450 17 and NADPH-P450 reductase co-expressed in Escherichia coli with 25 uM progesterone
[6] = target: T2, Steroid 17-alpha-hydroxylase/17,20 lyase; assay: Inhibition of Cytochrome P450 17 of human testicular microsomes at 25 uM progesterone
Summary of the method: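 Enzyme source was human testicular microsomes, with progesterone substrate at 25 µM and product determined by RP-HPLC with UV detection. IC50 is the inhibitor concentration giving 50% inhibition, reported as the mean of at least two experiments.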

[7] = target: T1, Steroid 17-alpha-hydroxylase/17,20 lyase; assay: Inhibition of Cytochrome P450 17 from rat testicular microsome at 125 uM progesterone; No inhibition
[8] = target: T3, 3-oxo-5-alpha-steroid 4-dehydrogenase 1 (Homo sapiens, UniProt P18405); assay: Evaluated for the inhibitory activity against human steroid 5-alpha-reductase type I in human DU-145 cell assay at 5 nM of androstenedione; type: cell-based
T3 sequence (P18405 whole entry): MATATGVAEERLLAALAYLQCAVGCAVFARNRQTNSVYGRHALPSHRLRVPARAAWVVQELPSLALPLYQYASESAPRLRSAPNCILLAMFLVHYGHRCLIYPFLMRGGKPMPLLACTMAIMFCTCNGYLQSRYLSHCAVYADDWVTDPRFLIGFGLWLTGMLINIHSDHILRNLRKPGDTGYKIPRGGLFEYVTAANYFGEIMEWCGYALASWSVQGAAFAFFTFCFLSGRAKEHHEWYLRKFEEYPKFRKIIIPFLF
Summary of the method: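 Whole human DU-145 cells as source of type 1 enzyme, incubated with radiolabeled androstenedione at 5 nM; HPLC separation of product. IC50 = inhibitor concentration giving 50% inhibition; mean of at least two experiments.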

[9] = target: T4, 3-oxo-5-alpha-steroid 4-dehydrogenase 2 (Homo sapiens, UniProt P31213); assay: Inhibition of Human steroid 5-alpha-reductase type II expressed in HEK293 cells; type: cell-based
T4 sequence (P31213 whole entry): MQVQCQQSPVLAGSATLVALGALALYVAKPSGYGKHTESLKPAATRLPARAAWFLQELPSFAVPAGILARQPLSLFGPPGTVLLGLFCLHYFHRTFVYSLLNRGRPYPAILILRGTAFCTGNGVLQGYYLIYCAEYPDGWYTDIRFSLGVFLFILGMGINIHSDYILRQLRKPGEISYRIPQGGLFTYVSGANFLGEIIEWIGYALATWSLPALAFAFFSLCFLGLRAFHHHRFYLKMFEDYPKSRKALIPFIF
Summary of the method: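 Stably transfected HEK293 clones expressing full-length human type 1 or type 2 cDNA; 300 000 cells per well attached overnight at 37 °C. Fresh DMEM/10% FCS with 5 nM [3H]androstenedione and inhibitor added, final DMSO 1%. Incubated 30 min (type 1) or 13 min (type 2); supernatant ether-extracted and analysed by HPLC. Mean of at least three experiments.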

[10] = target: T4, 3-oxo-5-alpha-steroid 4-dehydrogenase 2; assay: Evaluated for the inhibitory activity against human steroid 5-alpha-reductase type 2 from human BPH tissue at 210 nM of testosterone
Summary of the method: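 Enzyme from prostate homogenate of BPH patients, assayed at pH 5.5 with radiolabeled testosterone at 210 nM; product separated by HPLC. IC50 taken as inhibitor concentration giving 50% inhibition; mean of at least two experiments.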

[11] = target: T3, 3-oxo-5-alpha-steroid 4-dehydrogenase 1; assay: Inhibition of Human steroid 5-alpha-reductase type I expressed in HEK293 cells; type: cell-based
Summary of the method: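 Human 5α-reductase type 1 cDNA (plasmid pRcCMV-I) stably transfected into HEK293 cells, clones chosen under G418. 300 000 cells/well attached overnight at 37 °C, then fresh DMEM/10% FCS containing 5 nM [3H]androstenedione plus inhibitor (1% DMSO) for 30 min. Supernatant extracted with ether, product measured by HPLC. IC50 taken as mean of at least three experiments.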

[12] = target: T5, Thromboxane-A synthase (Homo sapiens) (UniProt P24557); assay: Inhibition of thromboxane synthase P450 TXA2 at 50 uM
T5 sequence (whole entry): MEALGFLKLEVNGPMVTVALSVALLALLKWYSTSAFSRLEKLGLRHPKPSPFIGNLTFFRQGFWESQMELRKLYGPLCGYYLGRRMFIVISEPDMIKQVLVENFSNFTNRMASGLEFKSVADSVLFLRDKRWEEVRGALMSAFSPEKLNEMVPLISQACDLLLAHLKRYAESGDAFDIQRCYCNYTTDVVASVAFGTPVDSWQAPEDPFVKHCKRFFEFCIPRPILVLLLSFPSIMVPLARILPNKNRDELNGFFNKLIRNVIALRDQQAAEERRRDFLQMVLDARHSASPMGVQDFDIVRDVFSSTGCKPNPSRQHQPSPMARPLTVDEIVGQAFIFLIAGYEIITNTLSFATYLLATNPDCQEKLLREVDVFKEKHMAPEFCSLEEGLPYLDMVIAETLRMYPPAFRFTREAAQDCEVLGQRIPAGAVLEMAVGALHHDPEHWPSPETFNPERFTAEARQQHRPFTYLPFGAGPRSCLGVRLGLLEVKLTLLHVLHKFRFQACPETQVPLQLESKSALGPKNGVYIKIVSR
Summary of the method: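 Thromboxane synthase activity measured in citrated human whole blood; inhibitor tested at 50 µM.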

[13] = target: T1, Steroid 17-alpha-hydroxylase/17,20 lyase; assay: Inhibition of Cytochrome P450 17 from rat testicular microsome at 25 uM progesterone; No inhibition
[14] = target: T2, Steroid 17-alpha-hydroxylase/17,20 lyase; assay: Inhibition of Cytochrome P450 17 of human testicular microsome at 25 uM progesterone; No inhibition
Rattus norvegicus [15] = organism: Rattus norvegicus; assay: Percent decrease in plasma testosterone after 2 hr; type: functional
Summary of the method: (§1)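 Adult male Sprague-Dawley rats, 7–8 per group, each received one intraperitoneal dose of 0.019 mmol/kg in olive oil/benzyl alcohol (95:5). Blood was drawn by cardiac puncture under diethyl ether anaesthesia at 2 or 6 h. Plasma testosterone was measured by double-antibody [125I]RIA (detection limit 0.1 ng/mL) and compared with vehicle controls.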

Rattus norvegicus [16] = organism: Rattus norvegicus; assay: Percent decrease in plasma testosterone after 6 hr; type: functional; summary of the method: as §1

| IC50 [1] [nM] | IC50 [2] [nM] | IC50 [8] [nM] | IC50 [10] | IC50 [11] [nM] | Structure (SMILES) | also measured |
| --- | --- | --- | --- | --- | --- | --- |
| > 125000 | > 2500 |  |  |  | C/C(=N/O)C1CC=C2C3CC=C4CC(O)CCC4(C)C3CCC21C (stereo not drawn) |  |
| > 125000 | > 2500 |  |  |  | CC12CCC(O)CC1=CCC1C2CCC2(C)/C(=C/C=N/O)CCC12 (stereo not drawn) |  |
| 125000 | 200 |  |  |  | C/C(=N/O)[C@H]1CC=C2[C@@H]3CC=C4C[C@@H](O)CC[C@]4(C)[C@H]3CC[C@@]21C | IC50 [5]: 420 nM |
| 300 |  | 1950 | 300 nM | 2440 | CC12CCC(=O)C=C1CCC1C2CCC2(C)C(C/C=N/O)CCC12 (stereo not drawn) | IC50 [9]: 890 nM |
| 520 | 77 |  |  |  | C[C@]12CC[C@H](O)CC1=CC[C@H]1C3CC/C(=C/C=N\O)[C@@]3(C)CC[C@@H]12 (stereo partly drawn) | IC50 [5]: 230 nM; inhibition [12]: 35% |

Continued, molecule first:

| Structure (SMILES) | IC50 [1] [nM] | IC50 [2] [nM] | IC50 [8] [nM] | IC50 [10] | IC50 [11] [nM] | also measured |
| --- | --- | --- | --- | --- | --- | --- |
| CC12CCC(O)CC1=CCC1C2CCC2(C)C(c3c[nH]cn3)=CCC12 (stereo not drawn) |  |  |  |  |  | IC50 [3]: 40 nM; IC50 [4]: 180 nM |
| C/C(=N/O)[C@H]1CC[C@H]2[C@@H]3CC=C4C[C@@H](O)CC[C@]4(C)[C@H]3CC[C@]12C |  |  |  |  |  | IC50 [6]: 1650 nM; IC50 [7]: Not Active |
| C/C(CC1CCC2C3CC(=O)C4=CC(=O)CCC4(C)C3CCC12C)=N\O (stereo not drawn) |  |  | 900 | 430 nM | 2900 | IC50 [13]: Not Active; IC50 [9]: 860 nM; IC50 [14]: Not Active |
| C/C(=N/O)[C@H]1CCC2C3CCC4=CC(=O)CCC4(C)C3CCC21C (stereo partly drawn) | > 125000 | > 2500 | 1630 | 580 nM and 1170 nM | 1770 |  |
| CC(=O)N1CCN(c2ccc(OCC3COC(Cn4ccnc4)(c4ccc(Cl)cc4Cl)O3)cc2)CC1 (stereo not drawn) [KETOCONAZOLE] |  |  |  |  |  | Decrease (Rattus norvegicus [15]): 57%; Decrease (Rattus norvegicus [16]): 44% |
